Results reported in PubChem BioAssay.
Records with an inconclusive call do not appear.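 How the source made its calls, unless noted: active means growth inhibition above 25% in both replicates, a cutoff set 3 SD above the mean; inconclusive means above 25% in only one replicate; inactive means the rest.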

Legend:
[1] = OD615 S. cerevisiae growth inhibition, permissive medium, pilot counter-assay, permissive growth control for S. cerevisiae lifespan shortening project (AID 705); details: OD615, 24 h, at 10 µM, active compounds read high
Summary of the method: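 Material: engineered DeaD yeast; Compound: one dose 10 µM, DMSO 0.25% final; Detection: absorbance (optical density) at 615 nm; Buffer or medium: permissive raffinose/galactose medium; Timing: 24 h exposure, 30 °C.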

[2] = Restrictive medium S. cerevisiae growth inhibition, OD615, pilot screen of yeast lifespan reduction project, restrictive growth control (AID 706;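 active means growth inhibition above a set limit, 3 SD over mean compound inhibition, in both replicates, cut at about 43% in these data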;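 further: modified DeaD lifespan yeast strain shifted to restrictive glucose medium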); details: OD615, 48 h, at 10 µM, active compounds read high
Summary of the method: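 Buffer or medium: restrictive glucose medium (CSMM-D); test system: modified S. cerevisiae; doses: single dose of 10 µM compound final, 0.25% DMSO; schedule: 48 h compound exposure at 30 °C; detection: absorbance (optical density) measured at 615 nm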

[3] = viability gain of MRP-1-high H69AR cells under doxorubicin, pilot screen, MRP-1 activator project, CellTiter-Glo, duplicate (AID 807;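 active means viability increase at or above a cutoff of the median across tested compounds plus 3 SD, cut at about 8.5% in these data, passing the limit was not always enough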;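 further: compound pretreatment 18-22 h then 72 h combined with doxorubicin; 0% = doxorubicin alone and 100% = vehicle without doxorubicin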); details: H69AR viability with doxorubicin, CellTiter-Glo luminescence; at 10 µM; active compounds read high
[4] = growth suppression of beta-catenin knockout HCT116, pilot screen, human colon tumor cells (AID 823;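 active means cell viability at or below a set limit in both duplicate runs, the limit being the all-compound median minus 4 SD, cut at about 23% in these data, passing the limit was not always enough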;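 further: 0% = wells killed by 20 µM Hyamine and 100% = untreated DMSO cell wells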); details: CellTiter-Glo, 60 h, at 10 µM, active compounds read low
[5] = growth suppression of PTEN-deleted HCT116, pilot screen, cell-based, HCT116 clonal line, CellTiter-Glo (AID 824;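 active means viability at or below 27.92% in each of two runs, the all-compound median minus 4 SD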;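 further: 0% = 20 µM Hyamine control and 100% = vehicle cell control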); details: 60 h, at 10 µM, active compounds read low
[6] = RAM signaling pathway blockade in yeast – S. cerevisiae, Pdr1DBD-CYC8 efflux-inhibited sensitized strain, primary screen (AID 1298;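 active means RAM network inhibition above 8.4% in each of two replicates, 3 SD over the compound average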;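 further: 0% = DMSO untreated cells without growth and 100% = 10 µM 1-NA-PP1 full growth; higher means more yeast growth rescued from 5-FOA killing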); details: S. cerevisiae cbk1-as DSE1-URA3 strain, 5-FOA growth OD615, 2 d; at 50 µM; active compounds read high
[7] = inhibitors of the yeast RAM network, pilot screen, dse1pr::URA3 reporter, 5-FOA selection (AID 869;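 active means inhibition over a set limit, the all-compound mean plus 3 SD, in both replicate runs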;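 further: 0% = DMSO wells with no growth and 100% = 10 µM 1-NA-PP1 with full growth; RAM network block rescues cells from 5-FOA so hits raise OD615 growth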); details: S. cerevisiae dse1pr::URA3 5-FOA growth, OD615, 2 d; at 10 µM; active compounds read high; strain carries analog-sensitive mutant Cbk1 kinase

Cc1cc(=S)cc(C)n1CCCn1ccnc1
inactive: growth inhibition [1] -1.13% | growth inhibition [2] -26.5% | viability increase [3] -0.81% | viability [4] 103% | viability [5] 99.7% | RAM network inhibition [6] 3.26%

CCOc1cc(-c2nc(-c3ccc(OC)cc3)no2)cc(OCC)c1OCC
inactive: growth inhibition [1] -4.43% | growth inhibition [2] -2.33% | viability increase [3] -3.25% | viability [4] 93.9% | viability [5] 89.5% | RAM network inhibition [6] 9.91%

Cc1cc(C)nc(NS(=O)(=O)c2ccc(Br)s2)c1
inactive: growth inhibition [1] -1.63% | growth inhibition [2] -7.46% | viability increase [3] -0.89% | viability [4] 95.9% | viability [5] 93.5% | inhibition [7] 0.28% | RAM network inhibition [6] 9.36%

O=C1Nc2ccccc2C(O)(C(=O)NC2CC2)N1c1ccc(Cl)c(Cl)c1 (stereo not given)
inactive: growth inhibition [1] -1.51% | growth inhibition [2] -1.06% | viability increase [3] -4.14% | viability [4] 92.5% | viability [5] 95% | inhibition [7] 1.22% | RAM network inhibition [6] 3.99%

COc1cccc(C2NC(=O)NC(C)=C2C(=O)Nc2ccc(C)cc2)c1 (stereo not given)
inactive: growth inhibition [1] -9.18% | growth inhibition [2] -12% | viability increase [3] 1.54% | viability [4] 106% | viability [5] 97.6% | inhibition [7] 0.285% | RAM network inhibition [6] 3.39%

CC(=O)Nc1ccc(S(=O)(=O)Nc2nc3ccccc3nc2Sc2nncn2C)cc1
inactive: growth inhibition [1] 1.94% | growth inhibition [2] 11.7% | viability increase [3] -2.89% | viability [4] 98.1% | viability [5] 98.1% | inhibition [7] 1.86% | RAM network inhibition [6] 2.12%

COC(=O)NCc1ccc(Cl)c(Cl)c1
inactive: growth inhibition [1] 0.76% | growth inhibition [2] -7.57% | viability increase [3] -1.07% | viability [4] 85.4% | viability [5] 88.6% | inhibition [7] 0.09% | RAM network inhibition [6] 4.44%

CC1Cn2c(nnc2-c2ccccc2O)S1 (stereo not given)
inactive: growth inhibition [1] -13.6% | growth inhibition [2] -21.9% | viability increase [3] -1.33% | viability [4] 115% | viability [5] 98.2% | RAM network inhibition [6] 5.23%

CSc1ccc(CN2CCC(O)CC2)cc1
inactive: growth inhibition [1] -12.7% | growth inhibition [2] -15.8% | viability increase [3] -0.93% | viability [4] 102% | viability [5] 100% | inhibition [7] 1.4% | RAM network inhibition [6] 5.11%

Cn1c(C(C#N)/C(=N\S(=O)(=O)c2cccs2)c2ccccc2)nc2ccccc21 (stereo not given)
inactive: growth inhibition [1] -17.5% | growth inhibition [2] -19.6% | viability increase [3] -1.15% | viability [4] 95.5% | viability [5] 94.7% | RAM network inhibition [6] 6.16%

CC(=O)Nc1ccc(S(=O)(=O)N2CCN(CCC#N)CC2)cc1
inactive: growth inhibition [1] -4.55% | growth inhibition [2] 6.44% | viability increase [3] 0.85% | viability [4] 111% | viability [5] 97.1% | inhibition [7] 1.86% | RAM network inhibition [6] 0.19%

O=P(O)(CN1CCCCC1)C1CCCCC1O (stereo not given)
inactive: growth inhibition [1] -11.2% | growth inhibition [2] -3.29% | viability increase [3] -1.71% | viability [4] 105% | viability [5] 104% | inhibition [7] 0.06% | RAM network inhibition [6] 1.57%

COC(=O)c1ccc(Nc2ncnc3c2cnn3-c2cccc(C)c2)cc1
inactive: growth inhibition [1] -13% | growth inhibition [2] -25.2% | viability increase [3] -3.78% | viability [4] 109% | viability [5] 93.4% | RAM network inhibition [6] 10.5%

COc1cc(C2C(C#N)=C(C)NC3=C2C(=O)CC(C)(C)C3)ccc1OCCO (stereo not given)
inactive: growth inhibition [1] -9.96% | growth inhibition [2] -14.6% | viability increase [3] -0.94% | viability [4] 97.8% | viability [5] 104% | inhibition [7] 1.43% | RAM network inhibition [6] 3.55%

O=C(Nc1nc(-c2nc3ccccc3s2)cs1)C1COc2ccccc2O1 (stereo not given)
inactive: growth inhibition [1] 2.93% | growth inhibition [2] -0.5% | viability increase [3] -2.5% | viability [4] 96.8% | viability [5] 91.3% | RAM network inhibition [6] 2.13%

CC(C)=C1SC(N2CCN(Cc3ccccc3)CC2)=NC1=O
inactive: growth inhibition [1] -6.78% | growth inhibition [2] -0.855% | viability increase [3] -2.86% | viability [4] 94.9% | viability [5] 97.5% | inhibition [7] 0.52% | RAM network inhibition [6] 4.6%

COc1ccc(CCc2nc(-c3ccc(-n4cccc4)cc3)no2)cc1
inactive: growth inhibition [1] -20.1% | growth inhibition [2] -25.5% | viability increase [3] 1.78% | viability [4] 93.9% | viability [5] 91.6% | RAM network inhibition [6] 6.54%

COc1ccc(N(CC(=O)NC2CCCCCCC2)S(=O)(=O)c2c(C)nn(C)c2C)cc1
inactive: growth inhibition [1] -20.7% | growth inhibition [2] -13.6% | viability increase [3] -2.87% | viability [4] 89.2% | viability [5] 87.5% | inhibition [7] 1.31% | RAM network inhibition [6] 0.05%

CCOC(=O)c1ccc(NC(=O)C2C3C=CC(C3)C2C(=O)O)cc1 (stereo not given)
inactive: growth inhibition [1] 5.27% | growth inhibition [2] 5.33% | viability increase [3] 0.55% | viability [4] 98.5% | viability [5] 106% | inhibition [7] 0.29% | RAM network inhibition [6] 1.09%

O=c1c2cnn(-c3ccccc3)c2ncn1Cc1cccc(Cl)c1
inactive: growth inhibition [1] 2.21% | growth inhibition [2] 2.59% | viability increase [3] 3.21% | viability [4] 102% | viability [5] 91.7% | inhibition [7] 3.21% | RAM network inhibition [6] 6.55%

CCOC(=O)Nc1ccc(S(=O)(=O)Nn2cnnc2)cc1
inactive: growth inhibition [1] -14.5% | growth inhibition [2] 1.07% | viability increase [3] 0% | viability [4] 89% | viability [5] 108% | RAM network inhibition [6] 3.94%

CCOC(=O)Nc1ccc2c(c1)N(C(=O)N(C)C)c1ccccc1CC2
inactive: growth inhibition [1] -8.91% | growth inhibition [2] -0.49% | viability increase [3] -1.82% | viability [4] 96.8% | viability [5] 96% | inhibition [7] -0.31% | RAM network inhibition [6] 2.67%

CCOC(=O)N1CCC(N2C(=O)c3ccc(C(=O)Nc4ccc(F)cc4F)cc3C2=O)CC1
inactive: growth inhibition [1] -2.61% | growth inhibition [2] -7.76% | viability increase [3] -6.61% | viability [4] 91.1% | viability [5] 94.4% | RAM network inhibition [6] 4.78%

Cn1c(=O)c2cc(S(=O)(=O)NC(Cc3ccccc3)C(=O)NCc3ccco3)ccc2n(C)c1=O (stereo not given)
inactive: growth inhibition [1] -16.4% | growth inhibition [2] -11.4% | viability increase [3] -4.79% | viability [4] 101% | viability [5] 92% | inhibition [7] 2.81% | RAM network inhibition [6] 4.39%

CCOC(=O)c1c(C)[nH]c(C(=O)COc2ccc3c(c2)OCO3)c1C
inactive: growth inhibition [1] 1.84% | growth inhibition [2] -1.24% | viability increase [3] -2.79% | viability [4] 91.2% | viability [5] 87.5% | RAM network inhibition [6] 5.07%

COc1ccc(-n2c(SCC(=O)N3CCCC3)nc3c([nH]c4ccccc43)c2=O)cc1
inactive: growth inhibition [1] -20.2% | growth inhibition [2] -19.5% | viability increase [3] -3.04% | viability [4] 105% | viability [5] 93.7% | RAM network inhibition [6] 1.9%

O=C(CSc1cn(Cc2ccccc2)c2ccccc12)Nc1nccs1
inactive: growth inhibition [1] -7.55% | growth inhibition [2] 3.57% | viability increase [3] 1.89% | viability [4] 88.8% | viability [5] 85.4% | inhibition [7] 1.73% | RAM network inhibition [6] 0.83%

CCC(C)(C(=O)NC1CCCC1)N(CC1CCCO1)C(=O)CNC(=O)c1ccccc1 (stereo not given)
inactive: growth inhibition [1] -6.16% | growth inhibition [2] -12.3% | viability increase [3] -2.92% | viability [4] 98.2% | viability [5] 93% | RAM network inhibition [6] 1.24%

O=C1C(=O)N(CCCn2ccnc2)C(c2cccnc2)/C1=C(/O)c1ccc(Cl)cc1 (stereo not given)
inactive: growth inhibition [1] -11.6% | growth inhibition [2] -4.88% | viability increase [3] -0.32% | viability [4] 97.2% | viability [5] 98.6% | inhibition [7] 0.905% | RAM network inhibition [6] 1.1%

CCOC(=O)c1c(CN2CCCCC2)n(C)c2cc(Br)c(O)c(CN(C)C)c12
inactive: growth inhibition [1] -16.8% | growth inhibition [2] 5.7% | viability increase [3] -2.65% | viability [4] 75.7% | viability [5] 79.5% | RAM network inhibition [6] 0.94%

O=C(O)c1cnn2c1NC(c1cccs1)CC2C(F)(F)F (stereo not given)
inactive: growth inhibition [1] -22.6% | growth inhibition [2] -21.6% | viability increase [3] 0.98% | viability [4] 96.8% | viability [5] 104% | inhibition [7] 1.5% | RAM network inhibition [6] 4.4%

Cn1cc(S(=O)(=O)N2CCN(Cc3ccccc3)CC2)c(=O)n(C)c1=O
inactive: growth inhibition [1] -11.9% | growth inhibition [2] -10.5% | viability increase [3] -0.5% | viability [4] 95.2% | viability [5] 95.5% | inhibition [7] 0.755% | RAM network inhibition [6] -0.22%

COc1ccccc1NC(=O)C1=C(C)Nc2nnnn2C1c1cccc(C)c1 (stereo not given)
inactive: growth inhibition [1] -13.2% | growth inhibition [2] -18.7% | viability increase [3] -5.73% | viability [4] 82.3% | viability [5] 80.8% | inhibition [7] 3.79% | RAM network inhibition [6] 2.19%

CCOc1ccccc1N1C(=O)c2cccnc2C1=O
inactive: growth inhibition [1] -9.2% | growth inhibition [2] 7.41% | viability increase [3] -1.2% | viability [4] 102% | viability [5] 98.7% | inhibition [7] 1.04% | RAM network inhibition [6] 10.2%
